The values that follow come from ChEMBL document CHEMBL2396655, “Design, synthesis, and biological evaluation of (E)-N-aryl-2-arylethenesulfonamide analogues as potent and orally bioavailable microtubule-targeted anticancer agents” (J Med Chem, 2013).

In brackets after ≈: the same amount, converted by molar mass. Activity calls are given as the source filed them. The rule behind the calls is not given here.

The subject of data set [1] is CCRF-CEM. Description: Growth inhibition of human CEM cells. Format: functional.
For data set [2], the system named is CCRF-CEM. Description: Resistance factor, ratio of GI50 for multidrug-resistant human CEM/C2 cells to GI50 for human CEM cells. Format: functional.
The subject of another data set is CEM/C2. Description: Growth inhibition of multidrug-resistant human CEM/C2 cells. Format: functional.
For another data set, the system named is A-431. As to the kind of experiment: Cytotoxicity against human A431 cells after 96 hrs by trypan blue exclusion assay. Format: functional. To be noted: A-431, 96 h. A digest of the protocol:
(§1)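 Cells were grown in DMEM or RPMI with 10% FBS and plated at 2.5×10⁴ cells/well in 12-well dishes. Compounds were added 24 h later at various concentrations. After 96 h, viable cells were counted by trypan blue exclusion from duplicate wells. Results are the mean of two independent experiments.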

A further data set concerns BT-20. As to the kind of experiment: Cytotoxicity against human BT20 cells after 96 hrs by trypan blue exclusion assay. Format: functional. To be noted: BT-20, 96 h. The essentials: as §1
The subject of the next data set is NCI-H417. Description: Cytotoxicity against human NCI-N417 cells after 96 hrs by trypan blue exclusion assay. Format: functional. To be noted: NCI-H417, 96 h. The essentials:
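Cells grown in DMEM or RPMI with 10% FBS and 1 unit/mL penicillin-streptomycin, seeded in 12-well dishes at 2.5 ×10⁴ cells/mL/well. Compound added 24 h later at various concentrations. Viable cells counted by trypan blue exclusion from duplicate wells after 96 h. Value taken from dose-response curves of two independent experiments.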

The next data set deals with OVCAR-3. Description: Cytotoxicity against human OVCAR3 cells after 96 hrs by trypan blue exclusion assay. To be noted: OVCAR-3, 96 h. Format: functional. A digest of the protocol: as §1
Another data set relates to K562. Description: Cytotoxicity against human K562 cells after 96 hrs by trypan blue exclusion assay. Format: functional, cell-based. To be noted: for GI50 / IC50: K562, 96 h. The essentials: as §1
The nature of data set [3]: Cytotoxicity against human U87 cells after 96 hrs by sulforhodamine B assay. Format: functional, cell-based, U-87MG ATCC. To be noted: U-87 MG. For orientation: The SRB assay estimates cell density from bound dye.
The next data set concerns LNCaP. Description: Cytotoxicity against human LNCAP cells after 96 hrs by trypan blue exclusion assay. Format: functional. A digest of the protocol: as §1
Data set [4] can be described thus: Cytotoxicity against human H80 cells after 96 hrs by trypan blue exclusion assay. Format: functional. To be noted: H80, 96 h. The essentials: as §1
For a further data set, the system named is DU-145. Description: Cytotoxicity against human DU145 cells after 96 hrs by trypan blue exclusion assay. Format: functional, cell-based. To be noted: for GI50 / IC50: DU-145, 96 h. A digest of the protocol: as §1
A short description of data set [5]: Cytotoxicity against human NAMALWA cells after 96 hrs by trypan blue exclusion assay. Format: functional. To be noted: NAMALVA. A digest of the protocol:
as §1

A short description of data set [6]: Cytotoxicity against human RF48 cells after 96 hrs by trypan blue exclusion assay. Format: functional. To be noted: RF48, 96 h. A digest of the protocol:
as §1

For the next data set, the system named is T47D. As to the kind of experiment: Cytotoxicity against human T47D cells after 96 hrs by trypan blue exclusion assay. Format: functional. The essentials:
as §1

A further data set deals with HCT-116. Description: Cytotoxicity against human HCT116 cells after 96 hrs by trypan blue exclusion assay. To be noted: HCT-116, 96 h. Format: functional. A digest of the protocol: as §1
Another data set relates to SK-OV-3. As to the kind of experiment: Cytotoxicity against human SKOV3 cells after 96 hrs by trypan blue exclusion assay. To be noted: SK-OV-3, 96 h. Format: functional. The essentials: as §1
The test system of a further data set is PC-3. As to the kind of experiment: Cytotoxicity against human PC3 cells after 96 hrs by trypan blue exclusion assay. Format: functional. To be noted: PC-3, 96 h. The essentials: as §1
Another data set concerns MOLT-4. As to the kind of experiment: Cytotoxicity against human MOLT4 cells after 96 hrs by trypan blue exclusion assay. Format: functional. To be noted: MOLT-4, 96 h. A digest of the protocol:
as §1

The subject of another data set is HCT-15. As to the kind of experiment: Cytotoxicity against human HCT15 cells after 96 hrs by trypan blue exclusion assay. Format: functional. To be noted: HCT-15, 96 h. A digest of the protocol:
as §1

The subject of a further data set is Daudi. As to the kind of experiment: Cytotoxicity against human Daudi cells after 96 hrs by trypan blue exclusion assay. Format: functional. A digest of the protocol:
as §1

The test system of another data set is NCI-H187. Description: Cytotoxicity against human NCI-H187 cells after 96 hrs by trypan blue exclusion assay. Format: functional. To be noted: NCI-H187, 96 h. The essentials: as §1
The next data set concerns MIA PaCa-2. As to the kind of experiment: Cytotoxicity against human MIAPaCa2 cells after 96 hrs by trypan blue exclusion assay. Format: functional. To be noted: MIA PaCa-2, 96 h. The essentials:
as §1

A further data set relates to BT-474. Description: Cytotoxicity against human BT474 cells after 96 hrs by trypan blue exclusion assay. Format: functional. To be noted: BT-474, 96 h. A digest of the protocol:
as §1

Data set [7] can be described thus: Growth inhibition of multidrug-resistant human MES-SA/Dx5 cells. Format: functional.
For data set [8], the species on record is Bos taurus. As to the kind of experiment: Effect on bovine brain tubulin assessed as stabilization of microtubule polymerization at 10 uM over 40 mins by spectrophotometric analysis. The essentials:
(§2)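 Purified bovine brain tubulin was incubated at 37 °C with 10 μM compound, DMSO or reference agents. Polymerization was followed as rising absorbance at 340 nm over 40 min. Data are representative of three independent experiments.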

Data set [9] relates to 2008. Description: Resistance factor, ratio of GI50 for paclitaxel-resistant human 2008/17/4 cells to GI50 for human 2008 cells. Format: functional.
Another data set concerns MES-SA. As to the kind of experiment: Resistance factor, ratio of GI50 for multidrug-resistant human MES-SA/Dx5 cells to GI50 for human MES-SA cells. Format: functional.
Data set [10] deals with 2008. As to the kind of experiment: Growth inhibition of human 2008 cells. Format: functional.
A short description of data set [11]: Growth inhibition of human MES-SA cells. Format: functional.
A short description of data set [12]: Growth inhibition of paclitaxel-resistant human 2008/17/4 cells. Format: functional. A digest of the protocol: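 Cells grown in DMEM or RPMI with 10% FBS and penicillin-streptomycin, seeded at 2.5 × 10⁴ cells/mL/well; compound added 24 h later over a concentration range. After 96 h, viable cells counted by trypan blue exclusion in duplicate wells. GI₅₀ is the concentration giving 50% growth inhibition, reported as mean ± SD of two independent experiments.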

The species entered for data set [13] is Bos taurus. As to the kind of experiment: Inhibition of bovine brain tubulin assessed as destabilization of microtubule polymerization at 10 uM over 40 mins by spectrophotometric analysis. A digest of the protocol: as §2
The test system of another data set is MCF7. Description: Cytotoxicity against human MCF7 cells after 96 hrs by trypan blue exclusion assay. To be noted: MCF7, 96 h. Format: functional. The essentials:
as §1

A short description of data set [14]: Solubility of the compound in water. Format: physicochemical.

Usually GI50 stands for the concentration that inhibits growth by half. A low value points to more potent growth inhibition. `CC[C@@]1(O)C(=O)OCc2c1cc1n(c2=O)Cc2cc3ccccc3nc2-1` [CAMPTOTHECIN]: the GI50 with CCRF-CEM [1] was found to be 2 nM; in the data set on CEM/C2, 1000 nM. In the data set on CCRF-CEM [2], the RatioGI50 worked out at 500.

One may read the IC50 as the midpoint of a concentration-inhibition curve. Higher therefore signals weaker potency. Turning to `COc1cc(OC)c(/C=C/S(=O)(=O)Nc2ccc(OC)c(O)c2)c(OC)c1`, the GI50 came out at 600 nM in the data set on A-431; 250 nM with BT-20; 10 nM in the data set on NCI-H417; 100 nM with OVCAR-3; 15 nM in the data set with K562; 50 nM in the data set with LNCaP. Besides, the GI50 came to 25 nM in [4], 50 nM in the data set on DU-145 and 25 nM in data set [5]. The Activity result with K562 and in the data set with DU-145 was “Dose-dependent effect” each time. Further, the values for the IC50 (in the data set with K562; in data set [3]; in the data set with DU-145) were 15 nM, 26 nM and 30 nM, respectively.

In the case of `COc1ccc(NS(=O)(=O)/C=C/c2c(OC)cc(OC)cc2OC)cc1`, the GI50 in the data set on A-431 came to 30 nM; in the data set on BT-20, 250 nM; in data set [6], 25 nM; in the data set on NCI-H417, 50 nM; in the data set with OVCAR-3 it was 100 nM; in the data set with T47D it was 100 nM. Further, the GI50 came out at 75 nM in the data set on K562; 100 nM in the data set with HCT-116; 100 nM with SK-OV-3; 100 nM in the data set on PC-3; 100 nM in the data set with MOLT-4; 100 nM in the data set with HCT-15. Besides, the GI50 in the data set on Daudi turned out to be 100 nM; with LNCaP it was 100 nM; in [4], 100 nM; in the data set with NCI-H187, 100 nM; in the data set on MIA PaCa-2 it was 100 nM; with BT-474 it was 250 nM. Also, the GI50 in the data set on DU-145 turned out to be 75 nM; in data set [5], 100 nM. In addition, the Activity entry in the data set on K562 and with DU-145 was “Dose-dependent effect” throughout. In addition, the figures for the IC50 (in the data set on K562; in data set [3]; in the data set with DU-145) were 75 nM, 229 nM and 200 nM, respectively.

On to `CC(=O)O[C@H]1C(=O)[C@@]2(C)[C@H]([C@H](OC(=O)c3ccccc3)[C@]3(O)C[C@H](OC(=O)[C@H](O)[C@@H](NC(=O)c4ccccc4)c4ccccc4)C(C)=C1C3(C)C)[C@]1(OC(C)=O)CO[C@@H]1C[C@@H]2O` [PACLITAXEL], for which the GI50 in [7] was 750 nM; with 2008 [10], 3 nM; in data set [11], 4 nM; in [12], 2000 nM. For the same compound, the result in the data set listed under Bos taurus [8] was Active. Besides, the RatioGI50 in the data set on 2008 [9] is 600; with MES-SA, 190.

As usually defined, the solubility is the dissolved amount per volume that the medium holds. The low end stands for a poorly soluble substance, the high end for a readily soluble substance. In the case of `COc1cc(OC)c(/C=C/S(=O)(=O)Nc2ccc(OC)c(NC(C)(C)C(=O)O)c2)c(OC)c1`, the GI50 with A-431 amounted to 150 nM; in the data set with BT-20, 100 nM; in the data set with NCI-H417, 30 nM; in data set [7] it was 90 nM; with K562 it was 10 nM; with MCF7, 80 nM. The GI50 in the data set with HCT-15 came out at 200 nM; with LNCaP it was 100 nM; in the data set with MIA PaCa-2, 80 nM; with BT-474, 150 nM; in data set [11], 70 nM; in the data set on DU-145, 150 nM. Besides, the Activity entry with K562 and in the data set on DU-145 was “Dose-dependent effect” throughout. Besides, the values for the IC50 (in the data set with K562; in [3]; in the data set on DU-145) were 5 nM, 90 nM and 70 nM, respectively. The inhibition result in the data set listed under Bos taurus [13] was “Active”. The RatioGI50 with MES-SA is listed as 1.3. Besides, the solubility in [14] worked out at 10000 µg/mL (≈ 20.8 mM).
